Fewer inactive variants are shown than the library holds.
B1: tRNA (parent)
chain: GUUCCGUUGGCGUAAUGGUAACGCGUCUCCCUCCUAAGGAGAAGACUGCGGGUUCGAGUCCCGUACGGAACG

Variants of: B1
Assay: yeast fitness relative to wild type (ratio to wild type); higher = fitter; tRNA-Arg(CCU), competitive growth, 37 C, YPD
Procedure, shortened: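 Amplicons of the tRNA-Arg(CCU) gene were sequenced, 100-nucleotide paired-end, from the start population and from each end population of a pooled yeast competition. The competition, in six parallel replicates, lasted 24 hours in YPD at 37°C. Fitness relative to wild type was calculated from changes in genotype frequencies. Genotypes had to have ≥ 100 starting reads, and estimates < 0.5 were set to 0.5.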

| Variant | yeast fitness |
| --- | --- |
| C24U U32G A40U U64G A65G | ≤ 0.5 |
| U26A A36G A70U | 0.584 |
| U26A C30U A42C C46U A65G | 0.859 |
| G25A G41A C60G C62G A65G | ≤ 0.5 |
| C24U C33U C61A A69U | ≤ 0.5 |
| U26C A43U G50A G68A | ≤ 0.5 |
| C24U G25C G56A | 0.882 |
| C24U G48A G51A | 0.665 |
| C24U C49G G63A A69C | ≤ 0.5 |
| G25C C34U G41A C49G A69C | ≤ 0.5 |
| U26A C49U A57U | ≤ 0.5 |
| C24G C55G C66U | ≤ 0.5 |
| U26A A37G C66A | ≤ 0.5 |
| G25A A36C | 0.52 |
| C24U U32A C60U | ≤ 0.5 |
| U26A C66A A70U | ≤ 0.5 |
| C24U C30G A45C C61G | 0.568 |
| G25C C29G C33U G39U A57U | ≤ 0.5 |
| G25A A37C A69U | 0.684 |
| C24G C31G G50A | 0.522 |
| G25C C29A G48A U53G | ≤ 0.5 |
| G25C C33G C61G | ≤ 0.5 |
| U26A U32C U53A | ≤ 0.5 |
| G25A A40G | 0.972 |

| Variant | yeast fitness |
| --- | --- |
| G25A C49G | 0.981 |
| G25C C27G U35C | ≤ 0.5 |
| C24U G38A | 0.819 |
| G25A C46U C66U | 0.778 |
| C24U A37G A70U | 0.536 |
| C24U G58A C60G | 0.897 |
| U26C A36U A45U G52C A57U | ≤ 0.5 |
| U26A C49U | 0.865 |
| U26A C49G | 0.616 |
| G25C C46U G50C | ≤ 0.5 |
| G25A C31U U47G C55A A57G A65C A70C | ≤ 0.5 |
| U26A G50U | 0.805 |
| U26C A69C | 0.885 |
| G25A C30A C34A C49A C62G C66U A70G | 0.712 |
| C24G G50A C55U A69C A70U | ≤ 0.5 |
| G25A C31U G38C U54C | 0.654 |
| U26A C60U | 0.744 |
| U26A C29A C31G A65C | 0.566 |
| C24G C30U C31G G50A | ≤ 0.5 |
| G25A A45G G50C | 0.516 |
| C24U U32A U54A | ≤ 0.5 |
| C24U G44C | 0.825 |
| U26A G39U A45C | ≤ 0.5 |
| G25C C33U C49A U53A G67A | ≤ 0.5 |

| Variant | yeast fitness |
| --- | --- |
| C24G C31U C61A | ≤ 0.5 |
| C24U U26C C27A A69U | ≤ 0.5 |
| C24U A42C | 0.994 |
| G25C U28C A69U | 0.532 |
| G25A U26A | 0.839 |
| G25U U64G | 0.788 |
| U26C A36G A69C | 0.736 |
| C24G C29G G48A | ≤ 0.5 |
| G25C C31G C34G G41A C61U A69U | ≤ 0.5 |
| C24G C66G G68C | ≤ 0.5 |
| C24G C34G A70C | ≤ 0.5 |
| C24U U26C G58A | 1.01 |
| G25A A43C U59C | 0.71 |
| C24U C34U C66U | 0.58 |
| C24U G67A | 0.913 |
| C24G G58C G68A | ≤ 0.5 |
| C24U C30U | 0.744 |
| G25A U28A C61U G67C | ≤ 0.5 |
| C24U C30G C46G G52A G58A | 0.559 |
| C24U C29U C49G | ≤ 0.5 |
| G25A G39A | 0.973 |
| G25C C31G G51C A65U | ≤ 0.5 |
| C24U A70C | 1.04 |
| G25C C31U C46U | 0.684 |

| Variant | yeast fitness |
| --- | --- |
| C24U A43U G56A | 0.837 |
| G25C G48A C60G | ≤ 0.5 |
| G25C C27U C61G | 0.502 |
| C24U A42U C61U | 0.641 |
| C24G U35G G48C C66U | ≤ 0.5 |
| U26A A40C U64G | 0.538 |
| C24U A37G A45U C55U | 0.708 |
| C24U C31U A40C A57C C61A G67A | ≤ 0.5 |
| G25A C31G A45U C61U | 0.727 |
| U26A U28A C31U G56A C66G | ≤ 0.5 |
| C24G U64A C66A | ≤ 0.5 |
| C24U C49G G56C G58A G67A | ≤ 0.5 |
| C24U C27A | 0.882 |
| C24U A45C | 0.971 |
| U26A G52A | 0.666 |
| G25C U53A C55U | ≤ 0.5 |
| C24G C30G C66U | ≤ 0.5 |
| U26A C31U A57G | 0.742 |
| C24G C29G G39C C55A | 0.592 |
| G25C C30A | 0.792 |
| G25C C30U C61G | 0.526 |
| G25C A42G G68A | 0.621 |
| G25C A65U | 1.03 |
| U26A C55U | 0.65 |

| Variant | yeast fitness |
| --- | --- |
| C24U U54G | 0.577 |
| G25C U32G G41A | 0.565 |
| U26A C27A U54C | ≤ 0.5 |
| G25C C33U U47G C49U G52C | ≤ 0.5 |
| C24U A45C G63A | 0.601 |
| G25A A43U C61A | 0.765 |
| C24U C33U C34G A40U G67A | 0.541 |
| C24U C30A C60U | ≤ 0.5 |
| C24U A37G A43G | 0.516 |
| G25C U53A A57U A65U | ≤ 0.5 |
| U26A G38C U47A C49A | ≤ 0.5 |
| U26C A45G A69U | 0.647 |
| G25C A40C C62A | 0.675 |
| C24U U53A C55A | 0.65 |
| G25A C27G C33G G39A C46U C61U A69U | ≤ 0.5 |
| C24U A37C G50C A69U | ≤ 0.5 |
| U26A A43U | 0.937 |
| C24G A70G | 0.564 |
| U26A U28A C31U G63C | ≤ 0.5 |
| U26A C30U C31U A37C G48A | ≤ 0.5 |
| C24G C34G A43U | ≤ 0.5 |
| C24U C30U A57C | ≤ 0.5 |
| C24U C34G U35G G38A A45C | 0.646 |
| U26C A45G | 0.966 |

| Variant | yeast fitness |
| --- | --- |
| G25A C34A A36C G51C | ≤ 0.5 |
| G25A G41A | 0.822 |
| U26C C27A | 0.859 |
| C24G C49G G67A A69C | 0.521 |
| C24U U26G C30U G39C G67A A69U | ≤ 0.5 |
| U26A C49U G56A | 0.706 |
| U26A G58U | 1.03 |
| U26A G58C | 0.98 |
| C24G C33G G50U U59C | ≤ 0.5 |
| C24G C31U C34U C49U A69C | ≤ 0.5 |
| G25C U35C G58C | 0.558 |
| G25U A36U G56C A65C G67A | ≤ 0.5 |
| C24G U28G C29G | ≤ 0.5 |
| G25C A57U | 0.659 |
| G25A C29U C60A | 0.728 |
| C24G C34G U47A C49A A65G | ≤ 0.5 |
| G25C U26G C60U C62G U64A A69U | ≤ 0.5 |
| U26A C34U C49G | ≤ 0.5 |
| C24G U54G G63A | 0.553 |
| G25C C29A G52A A65G | ≤ 0.5 |
| C24U U28C A40C G68C | ≤ 0.5 |
| U26A C46G C61U | 0.699 |
| C24U G39A A65U | 0.528 |
| C24G U32C A42G | 0.574 |

| Variant | yeast fitness |
| --- | --- |
| C24G C34G A36G U53A | ≤ 0.5 |
| C24G C33A A70C | ≤ 0.5 |
| C24U G41A C62A | 0.605 |
| G25A U28G G58A C66G | 0.61 |
| U26A C46U G50C U54A | 0.579 |
| G25A U32C | 0.832 |
| U26A A70U | 0.876 |
| G25A C27G C61G | 0.574 |
| C24U A40C G48A | 0.634 |
| G25A G58C A65G | 1.04 |
| U26C C27U U54G G56A | 0.54 |
| C24G C33G A36C A37C G41A A42C A65U | ≤ 0.5 |
| C24U A42U C46A C55U C61G A69C | ≤ 0.5 |
| C24U C46A A57G | 0.749 |
| G25C C27G C30G C60A | ≤ 0.5 |
| C24U C55G G67A | ≤ 0.5 |
| C24G C60A | 0.576 |
| G25U C60G | ≤ 0.5 |
| U26A C49G G67C | ≤ 0.5 |
| G25A G48A A70U | 0.81 |
| G25A C31U U64A | 0.642 |
| C24G A65U G67C | ≤ 0.5 |
| C24G C55G C62U | ≤ 0.5 |
